An excerpt weighted towards active compounds, which were near 2.5% of everything screened.
MEKK2mut PB1 HTS: signal of MEK5 binding to mutant human MEKK2 PB1 domain; bead flow cytometry, Alexa488-MEK5 binding to MEKK2 mutant; percent response, % at 10 µM; actives 0.35% (n = 290,000); in the data active means percent response above about 24%, passing the limit was not always enough
ABCG2 block: blocks JC-1 efflux by human ABCG2 transporter; IgMXP3 cells, flow cytometry; inhibition, % at 6.6 µM; actives 0.1% (n = 190,000); AID 1325;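 active means inhibition above 80%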;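 further: 0% = DMSO and 100% = nicardipine control wells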
Target sequence (Q9UNQ0 whole entry, looked up): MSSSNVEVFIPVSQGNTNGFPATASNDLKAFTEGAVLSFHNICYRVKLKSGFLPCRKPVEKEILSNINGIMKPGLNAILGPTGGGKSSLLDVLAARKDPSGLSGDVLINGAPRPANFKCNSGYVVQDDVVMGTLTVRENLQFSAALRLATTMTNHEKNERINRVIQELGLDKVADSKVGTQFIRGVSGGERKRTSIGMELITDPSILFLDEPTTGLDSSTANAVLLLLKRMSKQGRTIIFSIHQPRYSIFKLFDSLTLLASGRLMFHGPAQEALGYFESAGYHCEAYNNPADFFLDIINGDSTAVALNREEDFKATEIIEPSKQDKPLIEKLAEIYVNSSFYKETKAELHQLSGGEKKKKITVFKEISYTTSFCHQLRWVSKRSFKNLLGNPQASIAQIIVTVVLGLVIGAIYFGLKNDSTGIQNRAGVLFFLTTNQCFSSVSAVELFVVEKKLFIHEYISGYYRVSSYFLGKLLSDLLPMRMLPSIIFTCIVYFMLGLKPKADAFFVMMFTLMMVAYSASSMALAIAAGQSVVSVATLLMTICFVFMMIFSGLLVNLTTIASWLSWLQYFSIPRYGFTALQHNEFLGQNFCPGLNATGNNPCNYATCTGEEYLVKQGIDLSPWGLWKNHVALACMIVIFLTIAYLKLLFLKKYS
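Assay system – ABCG2 IgMXP3 and barcoded ABCB1 CCRF-Adr cell mix · Input – 3 million cells/mL in well · Reagent – JC-1 fluorescent substrate · Compound – single test compound dose, 6.6 µM final · Timing – 10 min exposure at 25 °C with rotation, no wash · Detection – flow cytometry of retained JC-1 fluorescence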
ABCB1 inh: human ABCB1 inhibition, ABCG2 as counter-screen. actives 0.067% (n = 190,000). inhibition, % at 6.6 µM. P08183. AID 1326. CCRF-Adr cells, JC-1 efflux, flow cytometry; in the data active means inhibition above about 40%;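 further: 0% = vehicle and 100% = reference inhibitor; higher value means more JC-1 retained so stronger ABCB1 efflux block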
MEKK3 PB1 HTS: raises or lowers MEK5 binding to the human MEKK3 PB1 domain. bead-based flow cytometry, Alexa488-MEK5 binding to MEKK3; actives lie on both sides; 0 = blocked by unlabeled MEK5, 100 = vehicle. binding response (% of control), % at 10 µM. actives 1.4% (n = 290,000). AID 1529;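 active means binding response more than 3 SD above or below the average of its plate-row segment, actives on both sides; inconclusive means wells at one plate position flagged as instrument error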;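 further: Alexa488 bead fluorescence after subtracting the streptavidin-only scavenger bead signal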
Efflux pump mplx: inhibitors of Candida antifungal efflux pumps expressed in yeast; inhibition, % at 10 µM; S. cerevisiae Candida pump triplex, Nile Red efflux; actives 0.44% (n = 330,000);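 active means plate passing quality check with inhibition over a set limit, or well fluorescence over plate mean plus 4 SD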;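 further: Nile Red retained in pooled yeast measured as flow cytometry median fluorescence; 0% = buffer negative control and 100% = Enniatin B positive control; higher means more Nile Red kept so more efflux inhibition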
MEKK2 WT-MEK5: raises or lowers MEK5 binding to wildtype human MEKK2 PB1 domain; binding response (% of control), % at 10 µM; bead flow cytometry, Alexa488-MEK5 binding to MEKK2 WT; actives lie on both sides; actives 1.1% (n = 290,000); in the data active means binding response below about 67% or above about 130%; inconclusive means no clear call, values can overlap the other calls; inactive means in between
MEKK2wt confirm: raises or lowers MEK5 binding to wildtype human MEKK2, retest | binding response (% of control), % at 10 µM | shares compounds with MEKK3 PB1 HTS | actives 2.4% (n = 5,900) | bead flow cytometry, Alexa488-MEK5 binding to MEKK2 WT; actives lie on both sides | AID 1892; in the data active means binding response below about 16% or above about 210%; inactive means in between
MEKK2mut confirm: signal of MEK5 binding to mutant human MEKK2, retest; actives 2% (n = 5,900); percent response, % at 10 µM; shares compounds with MEKK3 PB1 HTS; bead flow cytometry, Alexa488-MEK5 binding to MEKK2 mutant; in the data active means percent response mostly above about 71%, no sharp cut-off; inactive means mostly below about 38%;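 further: higher means compound restores mutant binding toward wildtype level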
MEKK3 confirm: confirmation of inhibitors of MEK5 binding to human MEKK3 | bead flow cytometry, Alexa488-MEK5 binding to MEKK3; active compounds read low | shares compounds with MEKK3 PB1 HTS | actives 1.8% (n = 5,900) | binding response (% of control), % at 10 µM;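 active means binding response below 72% of control, or above a set upper limit, though filed actives all read lower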;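 further: 100% = DMSO only wells and 0% = binding blocked by excess unlabeled MEK5; lower values mean stronger disruption of MEK5 binding to MEKK3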
* = called active by the depositor; u = inconclusive; x = not tested or not shown; + = active, no number; [ ] = remark or other dose.

SMILES	MEKK2mut PB1 HTS	ABCG2 block	ABCB1 inh	MEKK3 PB1 HTS	Efflux pump mplx	MEKK2 WT-MEK5	MEKK2wt confirm	MEKK2mut confirm	MEKK3 confirm
C#CCOCCOCCOCCNc1nc(N2CCN(C(=O)[C@H](CCC(=O)O)n3cc(C(N)CC(C)C)nn3)CC2)nc(N2CCN(C(=O)[C@H](Cc3ccc(O)cc3)n3cc(C(N)[C@H](C)CC)nn3)CC2)n1 (some centres undefined)	-5	0	0	96	0	97	x	x	x
Cc1ccccc1Nc1nc(NCc2ccco2)c2ccccc2n1	35	17	10	104	0	149*	169	55	104
Cc1nc(NC(=O)C23CC4CC(CC(C4)C2)C3)sc1Cc1ccc2c(c1)OCO2	30	0	0	108	0	147*	131	15	105
COc1ccc(NC(=O)C2(c3cccs3)CCOCC2)cc1	1	0	0	99	0	96	x	x	x
O=C(N1CCN(c2ccccc2F)CC1)C1(c2cccs2)CCOCC1	0	-15	-2	134*	0	106	97	2	103
CCc1cc2ccc(OC)cc2nc1SCC(=O)NNC(C)=O	6	2	0	135*	0	124	99	-1	103
CCCc1nnc(SCc2ccc(OC)cc2)n1N	3	9	0	100	0	99	x	x	x
CC1(C)CC(NCc2cccc([N+](=O)[O-])c2)CC(C)(C)N1	6	x	x	106	0	107	x	x	x
Cc1ccc([N+](=O)[O-])cc1S(=O)(=O)Nc1ccc(O)c(Sc2ncn[nH]2)c1	2	x	x	96	0	101	x	x	x
CC(=O)c1cccc(NC(=O)C(C)OC(=O)CCc2nc3ccccc3c(=O)[nH]2)c1 (centres undefined)	x	x	x	x	0	x	x	x	x
C(=N\Nc1nc(-c2ccccc2)cs1)/c1ccco1	2	-1	0	95	0	102	x	x	x
CC(=O)COc1ncn(-c2ccccc2)n1	5	2	0	101	0	101	x	x	x
C1CCCCCC(NCCN2CCNCC2)CCCCC1	22	x	x	105	0	158*	142	19	100
Cc1nc(C)c(C(=O)Nc2cccc(Cl)c2)o1	-6	44	-2	77*[inhibitor]	0	84	103	4	101
CCC1CCCCN1CCCNC(=O)c1ccc(N2CCCC2=O)cc1 (centres undefined)	-5	x	x	98	0	99	x	x	x
Cc1cccc(OCC(O)Cn2c(=N)n(Cc3ccccc3)c3ccccc32)c1 (centres undefined)	-2	x	x	95	0	116	x	x	x
Cc1ccc2nc(-c3ccc(NC(=S)NC4CC(C)(C)NC(C)(C)C4)cc3)sc2c1	74*	0	0	107	0	235*	218*	90*	92
O=C(Cn1cnc2cc([N+](=O)[O-])ccc2c1=O)NCc1ccccc1	-2	4	0	100	0	99	x	x	x
Cc1ccc(S(=O)(=O)NCCC(=O)NCc2ccccc2)cc1	7	3	0	110	0	107	x	x	x
CCC1(CC)N=C(c2ccccc2)C(=S)N1	-7	14	1	105	0	102	x	x	x
Cc1ccc(C)c(S(=O)(=O)NCc2ccncc2)c1	11	0	0	137*	0	128	89	-9	97
Cc1nc2c(-c3ccc(F)cc3)c(C)nn2c(C)c1CCC(=O)Nc1ccccc1F	-13	x	x	45*[inhibitor]	0	48	94	-7	99
C=CCOc1ccc(/C=N/NC(=O)C(C)Sc2ccccn2)cc1OC (centres undefined)	-1	15	1	109	0	106	x	x	x
COC(=O)c1ccccc1NC(=O)C1CC(=O)N(c2ccc(C)c(C)c2)C1 (centres undefined)	6	8	1	131*	0	127	99	-13	102
CC(C)CC(=O)NCC(C)NC(=O)CC(C)C (centres undefined)	-1	-1	0	98	0	97	x	x	x
SMILES	MEKK2mut PB1 HTS	ABCG2 block	ABCB1 inh	MEKK3 PB1 HTS	Efflux pump mplx	MEKK2 WT-MEK5	MEKK2wt confirm	MEKK2mut confirm	MEKK3 confirm
O=C(CSc1ncn[nH]1)c1cc2ccccc2o1	+	34	8	173*	0	+	90	-7	100
COc1ccc(-n2c(Cc3cccs3)nnc2SCC(=O)Nc2ccc3c(c2)OCCO3)cc1	1	5	1	108	0	104	x	x	x
CC1=C[C@@H](C)[C@@H](c2ccc(C(F)(F)F)cc2)OC1=O	3	x	x	98	0	97	x	x	x
Cc1ccc(-c2nc(CS(=O)(=O)CC(=O)Nc3cc(F)ccc3F)c(C)o2)cc1	0	x	x	103	0	96	x	x	x
COc1cc(OC)cc(C(=O)OCC(=O)NCc2ccc3c(c2)OCO3)c1	-4	25	2	104	0	108	x	x	x
CCCCN(C(=O)Nc1ccc(OCC)cc1)C1CCN(C(C)=O)CC1	-3	0	0	93	0	-1.0*[inhibitor]	101	3	98
O=C(Nc1cccc(S(=O)(=O)N2CCCCCC2)c1)c1ccc2c(c1)OCO2	-1	25	2	140*	0	105	101	-3	106
COc1cccc(NC(=O)CN(c2cccc(C(F)(F)F)c2)S(C)(=O)=O)c1	-4	31	1	80*[inhibitor]	0	81	101	2	100
CCN1/C(=C/C=C/c2sc3ccccc3[n+]2CC)Sc2ccccc21	x	x	x	x	0	x	x	x	x
CCN(CC)c1ccc(/C=N/NS(=O)(=O)c2ccc(CNC(C)=O)cc2)cc1	0	2	0	145*	0	109	98	-4	100
Brc1cccc(CSc2nnc(-c3ccncc3)o2)c1	3	6	0	107	0	90	x	x	x
COCCNC(=O)c1onc(CSc2ccccn2)c1C(=O)NCCOC	1	x	x	101	0	103	x	x	x
CCOc1ccc(C(=O)Nc2ccc3nc(N4CCN(CC)CC4)cc(C)c3c2)cc1	17	x	x	108	0	148*	143	21	106
CCOC(=O)NN1C(=O)c2ccccc2NC1c1ccc(N(C)C)cc1 (centres undefined)	1	1	0	144*	0	109	103	10	107
O=C(Nc1ccc(N2CCN(Cc3ccccc3)CC2)cc1)c1ccco1	1	x	x	96	0	100	x	x	x

From PubChem BioAssay
